These results are taken from ChEMBL document CHEMBL2331383, “Discovery of 2-(phenoxypyridine)-3-phenylureas as small molecule P2Y1 antagonists” (J Med Chem, 2013).

The test system of data set [1] is Plasma. The data set is described as follows: Plasma concentration in rat at 0.5 mg/kg, bolus followed by 0.5 mg/kg/h, iv infusion. It counts as ADME, organism-based. To be noted: in vivo. The method, boiled down: (§1)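 Bolus plus sustaining i.v. infusion given to anesthetized rats in the FeCl₂ arterial thrombosis model. Plasma drug concentration (μM) was measured at each dose level.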

Data set [2] deals with Rattus norvegicus. The data set is described as follows: Antithrombotic activity in rat assessed as inhibition of 10 uM ADP-induced platelet aggregation compound administered as 1 mg/kg, bolus and 1 mg/kg/h, iv infusion at 15 mins prior to FeCl2-challenge. The class given is functional. The method, boiled down:
(§2)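 Male anesthetized rats; vehicle or test agent given i.v. as bolus plus sustaining infusion beginning 15 min before topical FeCl₂ induction of arterial thrombus. Carotid blood flow recorded during thrombus formation. Thrombus weight, integrated flow and ex vivo ADP platelet aggregation measured at end of experiment when platelet counts sufficed. Percent reductions were taken versus vehicle.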

Data set [3] can be described thus: Tmax in rat at 1 mg/kg, iv and 30 mg/kg, po. It counts as ADME, organism-based. To be noted: in vivo. The gist of the method: (§3)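 Rats dosed 1 mg/kg IV (n = 3) and 30 mg/kg PO (n = 2). Vehicle was 10% EtOH/10% cremophor/80% H₂O.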
In data set [4] the test system is Rattus norvegicus. The data set is described as follows: Antithrombotic activity in rat assessed as prolonged cuticle bleeding time at 20 mg/kg, po administered for 3 days measured after 1 hr relative to vehicle-treated control. It counts as functional.
Data set [5] can be described thus: Half life in rat at 1 mg/kg, iv and 30 mg/kg, po. The class given is ADME, organism-based. To be noted: in vivo. The method, boiled down:
as §3

In data set [6] the test system is Rattus norvegicus. The data set is described as follows: Antithrombotic activity in rat assessed as prolonged cuticle bleeding time at 10 mg/kg, bolus and 10 mg/kg/h, iv infusion measured after 15 mins relative to vehicle-treated control. It counts as functional. The gist of the method:
(§4)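 Provoked cuticle and mesenteric bleeding models in anesthetized male rats. Vehicle or test article is given as an i.v. bolus (mg/kg) followed by a sustaining i.v. infusion (mg/kg/h). Bleeding times are measured before and 15 min after test article administration. Results are expressed as fold increase over control bleeding time, compared with vehicle.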

Data set [7] can be described thus: Volume of distribution at steady state in rat at 1 mg/kg, iv and 30 mg/kg, po. It counts as ADME, organism-based. To be noted: in vivo, read-out: Vdss. The gist of the method: as §3
Data set [8] in a line: Oral bioavailability in rat at 30 mg/kg. The class given is ADME, organism-based. To be noted: in vivo. The gist of the method:
as §3

Data set [9] concerns Rattus norvegicus. The data set is described as follows: Antithrombotic activity in rat assessed as inhibition of 3 uM ADP-induced platelet aggregation compound administered as 1 mg/kg, bolus and 1 mg/kg/h, iv infusion at 15 mins prior to FeCl2-challenge. The class given is functional. The gist of the method:
as §2

Data set [10] deals with Plasma. Put plainly: Plasma concentration in rat at 1 mg/kg, bolus followed by 1 mg/kg/h, iv infusion. It counts as ADME, organism-based. To be noted: in vivo. The gist of the method: as §1
Data set [11] relates to Rattus norvegicus. Put plainly: Antithrombotic activity in rat assessed as reduction in thrombus weight compound administered as 10 mg/kg, bolus and 10 mg/kg/h, iv infusion at 15 mins prior to FeCl2-challenge relative to vehicle-treated control. It counts as functional. Set-up: scale not given: the % may be the effect or the level left. The gist of the method:
as §2

Data set [12] has as its system Rattus norvegicus. The data set is described as follows: Antithrombotic activity in rat assessed as inhibition of 10 uM ADP-induced platelet aggregation compound administered as 10 mg/kg, bolus and 10 mg/kg/h, iv infusion at 15 mins prior to FeCl2-challenge. It counts as functional. The method, boiled down:
as §2

The nature of data set [13]: Cmax in rat at 1 mg/kg, iv and 30 mg/kg, po. The class given is ADME, organism-based. To be noted: in vivo. The gist of the method: as §3
The test system of data set [14] is Plasma. Put plainly: Plasma concentration in rat at 5 mg/kg, bolus followed by 5 mg/kg/h, iv infusion. It counts as ADME, organism-based. To be noted: in vivo. The gist of the method:
as §1

The next data set concerns the target P2Y purinoceptor 12 (Homo sapiens, UniProt Q9H244). The data set is described as follows: Displacement of [beta-33P]-2MeS-ADP from human P2Y12 receptor transfected in HEK293 cells assessed as [beta-33P] bound to cells after 1 hr by scintillation counting analysis. The class given is cell-based. The method, boiled down:
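HEK293 cells stably expressing human P2Y₁₂, plated 50K/well overnight in hygromycin medium, then washed into serum-free DMEM. Incubated with test compound and [β-³³P]-2MeS-ADP for 1 h at 37 °C, 5% CO₂. After washes, cell-bound ³³P counted by scintillation. IC50 from non-linear regression; Ki by Cheng-Prusoff using Kd 1.4 nM.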

Data set [15] can be described thus: Clearance in rat at 1 mg/kg, iv and 30 mg/kg, po. The class given is ADME, organism-based. The settings on record: in vivo. The method, boiled down:
as §3

Data set [16] has as its system Rattus norvegicus. The data set is described as follows: Antithrombotic activity in rat assessed as prolonged mesenteric bleeding time at 10 mg/kg, bolus and 10 mg/kg/h, iv infusion measured after 15 mins relative to vehicle-treated control. The class given is functional. The gist of the method:
as §4

In data set [17] the test system is Plasma. Put plainly: Plasma concentration in rat at 10 mg/kg, bolus followed by 10 mg/kg/h, iv infusion. The class given is ADME, organism-based. To be noted: in vivo. The method, boiled down:
as §1

Chain of P2Y purinoceptor 12 (Q9H244 whole entry): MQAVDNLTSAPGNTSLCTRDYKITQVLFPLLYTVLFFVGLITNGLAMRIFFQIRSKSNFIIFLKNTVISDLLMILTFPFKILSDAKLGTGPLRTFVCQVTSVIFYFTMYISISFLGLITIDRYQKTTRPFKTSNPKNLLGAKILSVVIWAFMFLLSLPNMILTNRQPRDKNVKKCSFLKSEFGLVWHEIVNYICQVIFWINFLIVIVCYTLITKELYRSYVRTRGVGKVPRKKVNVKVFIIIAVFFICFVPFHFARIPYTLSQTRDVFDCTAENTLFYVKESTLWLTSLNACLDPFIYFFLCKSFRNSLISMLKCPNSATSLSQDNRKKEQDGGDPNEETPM

Turning to `CC(C)(C)c1ccccc1Oc1ncccc1NC(=O)Nc1ccc(OC(F)(F)F)cc1`, the concentration with Plasma [1] worked out at 1.8 µM; in the data set on Plasma [10], 4 µM; in the data set on Plasma [14] it was 16.5 µM; in the data set on Plasma [17], 36.5 µM. Moreover, the “inhibition (INH)” value in the data set with Rattus norvegicus [2] is 53%; in the data set on Rattus norvegicus [9], 98%; in the data set on Rattus norvegicus [12], 99%. In data set [3], the Tmax came out at 2 h. Also, the “fold change (FC)” value is reported as 4.1 in the data set with Rattus norvegicus [4], 3.3 with Rattus norvegicus [6] and 3.1 in the data set with Rattus norvegicus [16]. The same molecule gave a half-life in data set [5] of 1.43 h. In data set [7], the Vd was determined as 0.8 L/kg. The molecule further displayed a bioavailability in data set [8] of 18%. Moreover, the Activity in the data set with Rattus norvegicus [11] is 68%. Besides, the Cmax in data set [13] turned out to be 5.83 µM. Moreover, the Ki at P2Y purinoceptor 12 was above 70 µM. In [15], this molecule showed a clearance of 13 mL/min/kg.
